Measured values gathered from unrelated publications.
Compare with care: the assays were run in different laboratories.
rep papain-like protease: Replicase polyprotein 1ab, papain-like protease (rep, Porcine epidemic diarrhea virus, UniProt P0C6Y4)
SLC6A4: Sodium-dependent serotonin transporter (SLC6A4, Homo sapiens, UniProt P31645)

`CCCCC(=O)Nc1ccc(-c2ccc3ncn(CCC)c(=O)c3c2)cn1` gave a remaining binding of 54% (Mitogen-activated protein kinase kinase kinase 20 (MAP3K20, Homo sapiens, UniProt Q9NYL2); binding; competition with immobilised ligand; 0.5 µM).
The inhibition of `COc1cc(CNC(=O)c2cccc(OC(C)=O)c2C)cc(Br)c1OC` is reported as 14.1% (rep papain-like protease; enzyme activity; inhibitor; FRET; 10 µM).
The inhibition of `CCOC(=O)[C@@]12C[C@@H]1[C@@H](n1cnc3c(NCCCCCc4ccccc4)nc(C#Cc4ccc(Cl)s4)nc31)[C@H](O)[C@@H]2O` is reported as -14% (SLC6A4; ligand displacement; radioligand; 10 µM).
The inhibition of `Cc1cc(O)c(-c2ccc([C@@H](C)CN(C)C)cc2)c2c1[nH]c(=O)c1sccc12` is reported as -3.6% (SRSF protein kinase 2 (SRPK2, Homo sapiens, UniProt P78362); enzyme activity; inhibitor; 0.1 µM).
For `COc1cc(CNC(=O)c2ccccc2C)cc(Br)c1OC`, the inhibition was 92.8% (Replicase polyprotein 1ab, main protease (rep, Porcine epidemic diarrhea virus, UniProt P0C6Y4); enzyme activity; inhibitor; FRET; 10 µM).
For `CNC(=O)[C@@]12C[C@@H]1[C@@H](n1cnc3c(NCc4cccc(Cl)c4)nc(C#Cc4ccc(Cl)s4)nc31)[C@H](O)[C@@H]2O`, the inhibition was 10% (SLC6A4; ligand displacement; radioligand; 10 µM).
`COc1cc(CNC(=O)c2ccccc2SC)cc(Br)c1OC` has an inhibition of 18.8% (rep papain-like protease; enzyme activity; inhibitor; FRET; 10 µM).
`CCOC(=O)[C@@]12C[C@@H]1[C@@H](n1ccc3c(NCCCCCCCc4ccccc4)nc(C#Cc4ccccc4)nc31)[C@H](O)[C@@H]2O` gave an inhibition of 32% (SLC6A4; ligand displacement; radioligand; 10 µM).
With `C1=C/COCc2cc(ccc2OCCN2CCCC2)Nc2nccc(n2)-c2cccc(c2)COC/1` the remaining binding was 63% (Calcium/calmodulin-dependent protein kinase type 1D (CAMK1D, Homo sapiens, UniProt Q8IU85); binding; 0.1 µM).
